Measured values as given in ChEMBL document CHEMBL2385005, “Binding mechanism of the farnesoid X receptor marine antagonist suvanine reveals a strategy to forestall drug modulation on nuclear receptors. Design, synthesis, and biological evaluation of novel ligands” (J Med Chem, 2013).
The source made the active and inactive calls. The calls are words filed in the database; no cut-off is given here.

Legend:
[1] = target: T1, Bile acid receptor (Homo sapiens) (UniProt Q96RI1); assay: Agonist activity FXR (unknown origin) expressed in human HepG2 cells co-expressing RXR assessed as effect on OSTalpha mRNA level […] after 18 hrs by RT-PCR analysis; format: cell-based
T1 sequence (whole entry): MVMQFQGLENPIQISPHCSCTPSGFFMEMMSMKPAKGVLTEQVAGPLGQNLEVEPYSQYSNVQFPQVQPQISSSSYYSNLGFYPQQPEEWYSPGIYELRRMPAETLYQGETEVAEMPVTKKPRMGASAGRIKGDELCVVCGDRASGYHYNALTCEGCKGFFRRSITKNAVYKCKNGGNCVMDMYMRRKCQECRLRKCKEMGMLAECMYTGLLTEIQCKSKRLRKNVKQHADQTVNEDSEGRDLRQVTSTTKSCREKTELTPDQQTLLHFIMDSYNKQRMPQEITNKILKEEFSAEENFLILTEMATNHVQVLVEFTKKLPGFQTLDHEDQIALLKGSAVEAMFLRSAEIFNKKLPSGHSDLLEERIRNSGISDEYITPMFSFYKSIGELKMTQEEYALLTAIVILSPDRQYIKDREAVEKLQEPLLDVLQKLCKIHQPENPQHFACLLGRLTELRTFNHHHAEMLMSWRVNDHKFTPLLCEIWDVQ
How it was run: (§1)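 HepG2 cells (1 × 10^6) were starved 24 h at 37 °C in E-MEM with 1% FBS. They were then primed 18 h with compound alone at 10 μM, or with 10 μM CDCA plus compound at 50 μM. Total RNA was extracted with TRIzol, DNase-treated and random-primed reverse-transcribed. 25 ng template was amplified by SYBR Green qPCR (0.2 μM primers, 40 cycles) in triplicate.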

Bile acid receptor [2] = target: T2, Bile acid receptor (Homo sapiens, UniProt Q96RI1); assay: Transactivation of FXR (unknown origin) expressed in human HepG2 cells co-expressing RXR assessed as beta-galactosidase activity after 18 hrs by luciferase reporter gene assay; format: cell-based
T2 sequence (Q96RI1 whole entry): T1 sequence (whole entry)
How it was run: (§2)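 HepG2 cells (in MEM, 10% FBS, 37 °C) were plated at 1 × 10^5 cells/well. They were transfected with 150 ng pSG5-FXR, 150 ng pSG5-RXR, 200 ng pCMV-βgal and 500 ng p(hsp27)-TK-LUC (IR1 element). At 24 h they were stimulated 18 h with compound alone (10 μM, or 1–50 μM series) or with compound (50 μM, or 1–50 μM series) plus 10 μM CDCA. Luciferase was normalized to β-galactosidase activity.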

[3] = target: T1, Bile acid receptor (Homo sapiens); assay: Agonist activity FXR (unknown origin) expressed in human HepG2 cells co-expressing RXR assessed as effect on CyP7alpha1 mRNA level […] after 18 hrs by RT-PCR analysis; format: cell-based; how it was run: as §1
[4] = target: Peroxisome proliferator-activated receptor gamma (Homo sapiens) (UniProt P37231); assay: Agonist activity at PPARgamma LBD (unknown origin) transfected in human HepG2 cells co-expressing GAL4-DBD at 10 uM after 18 hrs by luciferase reporter gene assay
[5] = target: T1, Bile acid receptor (Homo sapiens); assay: Transactivation of FXR (unknown origin) expressed in human HepG2 cells co-expressing RXR assessed as beta-galactosidase activity at 50 uM after 18 hrs by luciferase reporter gene assay relative to CDCA; format: cell-based; how it was run: as §2
[6] = target: T1, Bile acid receptor (Homo sapiens); assay: Agonist activity FXR (unknown origin) expressed in human HepG2 cells co-expressing RXR assessed as effect on SHP mRNA level at […] after 18 hrs by RT-PCR analysis; format: cell-based; how it was run: as §1
[7] = target: T3, Oxysterols receptor LXR-alpha (Homo sapiens) (UniProt Q13133); assay: Agonist activity at LXRalpha LBD (unknown origin) transfected in human HepG2 cells co-expressing GAL4-DBD at 10 uM after 18 hrs by luciferase reporter gene assay; format: cell-based
T3 sequence (whole entry): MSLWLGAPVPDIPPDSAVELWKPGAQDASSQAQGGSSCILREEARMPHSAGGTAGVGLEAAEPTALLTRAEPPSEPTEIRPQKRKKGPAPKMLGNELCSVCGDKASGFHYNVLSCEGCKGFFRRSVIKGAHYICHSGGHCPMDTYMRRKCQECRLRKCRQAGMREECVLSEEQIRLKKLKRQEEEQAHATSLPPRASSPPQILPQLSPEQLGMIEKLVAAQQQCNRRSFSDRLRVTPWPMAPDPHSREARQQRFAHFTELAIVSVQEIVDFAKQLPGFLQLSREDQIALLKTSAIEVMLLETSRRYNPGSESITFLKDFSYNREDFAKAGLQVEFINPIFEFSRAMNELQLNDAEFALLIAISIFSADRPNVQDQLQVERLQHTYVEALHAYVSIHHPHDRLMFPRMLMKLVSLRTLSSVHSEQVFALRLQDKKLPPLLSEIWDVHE
How it was run: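 HepG2 cells were transiently transfected with 500 ng p(UAS)5XTKLuc, 200 ng pCMV-β-galactosidase and a GAL4-DBD–LXRα LBD vector. At 48 h post-transfection they were stimulated 18 h with compound at 10 μM or the reference agonist. Luciferase was read. Data are mean ± SE of three experiments.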

[8] = target: T1, Bile acid receptor (Homo sapiens); assay: Transactivation of FXR (unknown origin) expressed in human HepG2 cells co-expressing RXR assessed as beta-galactosidase activity at 50 uM after 18 hrs by luciferase reporter gene assay; format: cell-based; how it was run: as §2
[9] = target: T4, Nuclear receptor subfamily 1 group I member 2 (Homo sapiens, UniProt O75469); assay: Agonist activity at PXR (unknown origin) transfected in human HepG2 cells co-expressing RXR assessed as CYP3A4 expression at 10 uM after 18 hrs by luciferase reporter gene assay; conditions: hepg2, 18 h
T4 sequence (O75469 whole entry): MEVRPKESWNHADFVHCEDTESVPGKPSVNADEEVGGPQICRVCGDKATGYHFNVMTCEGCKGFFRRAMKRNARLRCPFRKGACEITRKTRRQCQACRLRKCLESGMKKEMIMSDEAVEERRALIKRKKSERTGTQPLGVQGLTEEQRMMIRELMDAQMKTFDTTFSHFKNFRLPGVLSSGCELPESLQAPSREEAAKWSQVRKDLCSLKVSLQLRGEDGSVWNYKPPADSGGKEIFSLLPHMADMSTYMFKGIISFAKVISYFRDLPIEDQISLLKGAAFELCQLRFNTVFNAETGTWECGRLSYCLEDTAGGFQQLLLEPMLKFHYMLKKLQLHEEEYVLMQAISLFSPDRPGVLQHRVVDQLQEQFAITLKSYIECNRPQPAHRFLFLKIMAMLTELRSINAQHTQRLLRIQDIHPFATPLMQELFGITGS

[10] = target: T1, Bile acid receptor (Homo sapiens); assay: Antagonist activity at FXR (unknown origin) expressed in human HepG2 cells co-expressing RXR assessed as inhibition of CDCA-induced OSTalpha gene expression at 50 uM after 18 hrs by RT-PCR analysis; format: cell-based; how it was run: as §1
[11] = target: T1, Bile acid receptor (Homo sapiens); assay: Antagonist activity at FXR (unknown origin) expressed in human HepG2 cells co-expressing RXR assessed as inhibition of CDCA-induced SHP gene expression at 50 uM after 18 hrs by RT-PCR analysis; format: cell-based; how it was run: as §1
[12] = target: T1, Bile acid receptor (Homo sapiens); assay: Antagonist activity at FXR (unknown origin) expressed in human HepG2 cells assessed as inhibition of 6-ECDCA-induced NCoR binding to chromatin at 15 uM after 18 hrs by chromatin immunoprecipitation assay; format: cell-based
How it was run: (§3)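 HepG2 cells (10 × 10^6) were serum-starved 24 h, then treated 18 h with 6-ECDCA 5 μM alone or with compound 15 μM. Cells were crosslinked with 1% formaldehyde for 10 min and quenched with 125 mM glycine. Sonicated chromatin was immunoprecipitated overnight at 4 °C with anti-FXR, anti-Src1, anti-NCoR or IgG. OSTα promoter DNA was measured by qPCR as 2^−ΔΔCt versus input and unstimulated IgG.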

[13] = target: T1, Bile acid receptor (Homo sapiens); assay: Antagonist activity at FXR (unknown origin) expressed in human HepG2 cells co-expressing RXR assessed as inhibition of CyP7alpha1 gene expression at 50 uM after 18 hrs by RT-PCR analysis; format: cell-based; how it was run: as §1
[14] = target: T1, Bile acid receptor (Homo sapiens); assay: Transactivation of FXR (unknown origin) expressed in human HepG2 cells co-expressing RXR assessed as beta-galactosidase activity at 10 uM after 18 hrs by luciferase reporter gene assay; format: cell-based; how it was run: as §2
[15] = target: T1, Bile acid receptor (Homo sapiens); assay: Antagonist activity at FXR (unknown origin) expressed in human HepG2 cells co-expressing RXR assessed as inhibition of CDCA-induced transactivation at 50 uM after 18 hrs by luciferase reporter gene assay; format: cell-based; how it was run: as §2
[16] = target: T1, Bile acid receptor (Homo sapiens); assay: (§4) Antagonist activity at FXR (unknown origin) expressed in human HepG2 cells co-expressing RXR assessed as inhibition of CDCA-induced transactivation after 18 hrs by luciferase reporter gene assay; format: cell-based; how it was run: as §2
Bile acid receptor [17] = target: T2, Bile acid receptor; assay: as §4; format: cell-based; how it was run: as §2
[18] = target: T1, Bile acid receptor (Homo sapiens); assay: Antagonist activity at FXR (unknown origin) expressed in human HepG2 cells assessed as inhibition of 6-ECDCA-induced FXR/Src-1-mediated transcription activation complex formation at 15 uM after 18 hrs by chromatin immunoprecipitation assay; format: cell-based; how it was run: as §3

Compound | Activity [4] | Activity [7] | Activity [8] | Activity [9] | inhibition [10] | inhibition [11] | inhibition [15] | EC50 (Bile acid receptor [17]) | other results
COC(=O)CC[C@H]1C(=O)CC[C@H]2[C@]1(C)CC[C@H]1C(C)(C)CCC[C@]21C | – | – | – | – | Active | Active | – | – | –
CC1(C)CCC[C@]2(C)C3CC[C@@]4(C=O)[C@@H]5OC(=O)C=C5CC[C@@H]4[C@@]3(C)CC[C@@H]12 (single isomer, unassigned) | – | – | – | – | Active | Active | Active | – | –

The next lines start with results.

Activity [4] | Activity [7] | Activity [8] | Activity [9] | inhibition [10] | inhibition [11] | inhibition [15] | EC50 (Bile acid receptor [17]) | Compound | other results
inactive | inactive | Active | Active | – | – | – | – | CC1(C)CCC[C@]2(C)[C@H]3CC[C@@H](CCCO)[C@H](CCc4ccoc4)[C@@]3(C)CC[C@@H]12 | Activity [1]: Active; EC50 (Bile acid receptor [2]): 30 µM; Activity [3]: Active; Efficacy [5]: 21.5%; Activity [6]: Active
inactive | inactive | – | Active | Active | Active | Active | 24 µM | CC1(C)CCC[C@]2(C)[C@H]3CC/C(=C\OS(=O)(=O)[O-])[C@H](CCc4ccoc4)[C@@]3(C)CC[C@@H]12.[Na+] [SUVANINE'S SODIUM SALT] | inhibition [12]: inactive; Activity [13]: Active; Activity [14]: inactive; inhibition [16]: Dose-dependent effect; inhibition [18]: Active
– | – | Active | – | – | – | – | – | CC1(C)CCC[C@]2(C)[C@H]3CC[C@H](/C=C/C(=O)O)[C@H](CCc4ccoc4)[C@@]3(C)CC[C@@H]12 | –
inactive | inactive | – | Active | Active | Active | – | 25 µM | CC1(C)CCC[C@]2(C)[C@H]3CC[C@H](O)[C@H](CCc4ccoc4)[C@@]3(C)CC[C@@H]12 | –
